The text below walks through data of ChEMBL document CHEMBL3259808, “Optimization of antitrypanosomatid agents: identification of nonmutagenic drug candidates with in vivo activity” (J Med Chem, 2014).

Structures are written as SMILES. Active and inactive are the calls of the source. No cut-off for these calls is given here.

One series deals with Mus musculus. Description: Toxicity in BALB/c mouse assessed as mortality at 100 mg/kg/day, po for 14 days. Details: route oral. As to conditions: in vivo, 336 h. Format: organism-based. In short, it runs like this:
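Uninfected female BALB/c mice (n = 2/group) received intragastric gavage daily for 14 days in saline/Tween 80 (4:1). They were weighed and monitored daily, then sacrificed for macroscopic necropsy of organs.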

For series [1], the system named is Trypanosoma cruzi. Put plainly: Antitrypanosomal activity against Trypanosoma cruzi CL Brener infected in BALB/c mouse assessed as mouse survival at 214 umol/kg/day, po for 14 days administered in cholesterol/surfactant/phosphate buffer measured up to 60 days relative to control. Format: functional. In short, it runs like this:
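Infected male BALB/c mice (30 days old, 25–30 g) were gavaged daily from day 6 postinfection for 14 days. Vehicle was a microemulsion of 10% cholesterol, 10% surfactant (soya phosphatidylcholine/sodium oleate/polyoxyl-40 hydrogenated castor oil) and 80% phosphate buffer pH 7.4. n = 7/group, with vehicle controls. Tail-vein parasitemia was taken weekly for 60 days and mortality recorded.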

Series [2] concerns Salmonella typhimurium. Put plainly: Mutagenic activity in Salmonella typhimurium TA102 at 3.09 to 250 ug/plate by Ames test in presence of mouse liver S9 fraction. Format: toxicity, organism-based. As to conditions: salmonella enterica subsp. enterica serovar typhimurium. Put shortly:
(§1)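 Plate-incorporation Ames test on minimal glucose agar with 500 μL Aroclor-treated mouse liver S9 added. DMSO solutions were tested at five consecutive 3-fold dilutions from the highest non-toxic dose, in triplicate, with a DMSO negative control. Revertants were counted manually; a compound was scored mutagenic when revertants were at least twice the negative control for two or more consecutive doses.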
For orientation: The Ames test uses bacterial strains that need an amino acid and regain growth without it when mutated back.

For series [3], the system named is Trypanosoma cruzi. Description: Antitrypanosomal activity against Trypanosoma cruzi Sylvio X-10 amastigotes infected in African green monkey Vero cells assessed as eradication of amastigotes after 5 days by Giemsa staining-based assay. Format: functional, organism-based. The settings on record: Sylvio X-10, Vero, 120 h. In short, it runs like this:
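VERO cells in RPMI 1640 with 10% hiFCS were allowed to adhere for 24 h at 37 °C in 5% CO₂, then infected with tissue-derived trypomastigotes at 10:1. Free parasites were washed off after 24 h, and cultures were treated at five compound doses (text gives 72 h / 5 days). Cultures were methanol-fixed and Giemsa-stained, and infected cells were counted among 300. Quadruplicates were run in three independent experiments. IC50/IC90 were obtained by sigmoidal regression.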

The nature of series [4]: Stability of the compound in aqueous solution assessed as compound remaining at 1 mM at pH 1 after 1 hr by TLC analysis. Format: physicochemical. As to conditions: read-out: Stability. In short, it runs like this:
(§2)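 DMSO stocks diluted to final 1 mM in KCl·HCl pH 1.0, citrate pH 6.0, Tris·HCl pH 7.4 or borax·HCl pH 9.0 buffer. Incubated 1 h at 37 °C, then ethyl acetate extracts checked by TLC for decomposition products.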

In series [5] the test system is Trypanosoma cruzi. Put plainly: Antitrypanosomal activity against Trypanosoma cruzi CL Brener infected in BALB/c mouse assessed as peak of maximum parasitemia at 107 umol/kg/day, po for 14 days administered in cholesterol/surfactant/phosphate buffer measured up to 60 days relative to control. Format: functional. Put shortly:
(§3)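 Male BALB/c mice (30 days old, 25–30 g, SPF) were infected i.p. with 10³ blood trypomastigotes, n = 7/group. Daily oral gavage in a microemulsion (cholesterol oil phase, phosphatidylcholine/sodium oleate/polyoxyl-40 hydrogenated castor oil surfactant, phosphate buffer pH 7.4) ran for 14 days from day 6; vehicle controls were included. Parasitemia was read weekly in tail-vein blood by hemocytometer for 60 days, with survival recorded.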

Series [6] is described as follows: Stability of the compound in aqueous solution assessed as compound remaining at 1 mM at pH 6 after 1 hr by TLC analysis. As to conditions: aqueous solution, pH 6; read-out: Stability. Format: physicochemical. In short, it runs like this: as §2
Series [7] concerns Trypanosoma cruzi. Description: Antitrypanosomal activity against Trypanosoma cruzi CL Brener infected in BALB/c mouse assessed as mouse survival at 107 umol/kg/day, po for 14 days administered in saline and tween 80 measured up to 60 days relative to control. Format: functional. Put shortly: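 Male BALB/c mice (30 days old, 25–30 g, SPF) infected i.p.; daily intragastric gavage for 14 days, starting day 6 postinfection, in saline/Tween 80 (4:1 v/v); n = 8/group; vehicle-only control. Parasitemia counted by hemocytometer in tail-vein blood; survival followed to 65 days postinfection.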

In series [8] the test system is Trypanosoma cruzi. Description: Antitrypanosomal activity against Trypanosoma cruzi CL Brener infected in BALB/c mouse assessed as peak of maximum parasitemia at 214 umol/kg/day, po for 14 days administered in cholesterol/surfactant/phosphate buffer measured up to 60 days relative to control. Format: functional. In short, it runs like this:
as §3

Series [9] concerns Salmonella typhimurium. Put plainly: Mutagenic activity in Salmonella typhimurium TA1537 at 3.09 to 250 ug/plate by Ames test. Format: toxicity, organism-based. The settings on record: salmonella enterica subsp. enterica serovar typhimurium. Put shortly: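 Direct plate incubation on minimal glucose agar (Vogel-Bonner E). Compound toxicity to the bacteria was checked first. DMSO solutions were tested at five consecutive 3-fold dilutions, starting from the highest non-toxic dose, in triplicate, without metabolic activation. DMSO served as negative control. Revertants were counted manually; mutagenic = revertants at least double the negative control at two or more consecutive doses.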

Series [10] concerns Trypanosoma cruzi. Description: Antitrypanosomal activity against Trypanosoma cruzi Y trypomastigotes assessed as growth inhibition at 25 uM after 48 hrs by microscopic analysis relative to control. Format: functional. As to conditions: read-out: GI. Put shortly:
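Blood was collected by cardiac puncture, with sodium citrate, from BALB/c mice 7 days after infection. Compound was dissolved in minimal DMSO and diluted in PBS (final 25 μM). Drug solution was mixed with infected blood (about 10⁶ parasites/mL) in triplicate, shaken 10 min at room temperature, then held at 4 °C for 48 h. Parasites were counted microscopically against untreated infected blood. Gentian violet 250 μg/mL was the reference.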

Series [11] deals with Salmonella typhimurium. Description: Mutagenic activity in Salmonella typhimurium TA98 at 5 to 400 ug/plate by Ames test. The settings on record: salmonella enterica subsp. enterica serovar typhimurium. Format: toxicity, organism-based. Put shortly:
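Ames plate-incorporation assay with S. typhimurium TA98 in Vogel-Bonner E minimal glucose agar. Toxicity toward the bacteria was checked first. DMSO solutions were run in triplicate at five consecutive third-dilutions, starting at the highest non-toxic dose. Positive controls were 4-nitro-o-phenylenediamine (20.0 μg/plate) and 2-aminofluorene (10.0 μg/plate); DMSO was the negative control. Revertants were counted manually. A compound was called mutagenic when revertants were at least twice the negative control at two or more consecutive doses.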

The subject of series [12] is Salmonella typhimurium. Put plainly: Mutagenic activity in Salmonella typhimurium TA100 at 0.003 to 0.2 ug/plate by Ames test in presence of mouse liver S9 fraction. The settings on record: salmonella enterica subsp. enterica serovar typhimurium. Format: toxicity, organism-based. In short, it runs like this:
as §1

For series [13], the system named is Salmonella typhimurium. Put plainly: Mutagenic activity in Salmonella typhimurium TA1537 at 3.09 to 250 ug/plate by Ames test in presence of mouse liver S9 fraction. The settings on record: salmonella enterica subsp. enterica serovar typhimurium. Format: toxicity, organism-based. In short, it runs like this: as §1
Series [14] can be described thus: Stability of the compound in aqueous solution assessed as compound remaining at 1 mM at pH 9 after 1 hr by TLC analysis. Format: physicochemical. As to conditions: aqueous solution, pH 9; read-out: Stability. Put shortly:
as §2

Series [15] relates to Trypanosoma cruzi. Description: Antitrypanosomal activity against Trypanosoma cruzi Sylvio X-10 amastigotes infected in African green monkey Vero cells assessed as eradication of amastigotes at 5 uM after 5 days by optical microscopic analysis. Format: functional, organism-based. The settings on record: in the assay text read “after 72 hrs” for “after 5 days”. In short, it runs like this:
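VERO cells infected with Sylvio X-10 parasites were treated with 5 μM compound and examined by optic microscopy after 72 h of incubation for intracellular amastigotes and trypomastigotes.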

Series [16] in a line: Stability of the compound in aqueous solution assessed as compound remaining at 1 mM at 37 degC after 1 hr by TLC analysis in presence of rat liver cytosolic fraction. Format: ADME. As to conditions: cytosol, 1000 µM. In short, it runs like this: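 Rat liver cytosolic (100 000g supernatant) and microsomal (100 000g pellet, washed and resuspended in Tris·HCl) fractions, fresh or stored at −80 °C; protein measured by BCA. Compound incubated with the fraction 1 h at 37 °C and analysed by TLC of extracts.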

The term IC50 denotes the concentration that inhibits the measured activity by half.

In the case of `Br.C=CCn1c(-c2ccc(Cl)cc2)cs\c1=N/N=C/C=C/c1ccco1.O`, the Activity result in the series on Mus musculus, with Salmonella typhimurium [2], in the series on Salmonella typhimurium [9], in the series with Salmonella typhimurium [11], with Salmonella typhimurium [12] and in the series with Salmonella typhimurium [13] was “Non-toxic” in each case. Further, the survival at 214 µmol/kg in the series on Trypanosoma cruzi [1] came out at 100%. Also, in the series on Trypanosoma cruzi [3], the IC50 is less than 250 nM. Also, the remaining at 1 h, 1000 µM is 90% in series [4], greater than 95% in series [6] and greater than 95% in series [14]. The Time with Trypanosoma cruzi [5] and in the series on Trypanosoma cruzi [8] was 35 days in each case. Besides, the survival at 107 µmol/kg in the series on Trypanosoma cruzi [7] is 75%. The inhibition of growth at 25 µM with Trypanosoma cruzi [10] turned out to be 70%. In addition, the result in the series on Trypanosoma cruzi [15] was Active. The Stability entry in series [16] is “Stable”.
